Tests used:
[1] = target: T1, Integrin alpha-IIb/beta-3 (Homo sapiens, UniProt P05106+P08514); experiment: Inhibition of fibrinogen binding to alpha2bbeta3 isolated from human HEL cells incubated for 1 hr by […] competitive solid-phase binding assay
Integrin alpha-V/beta-6 [2] = target: T2, Integrin alpha-V/beta-6 (Homo sapiens, UniProt P06756+P18564); experiment: Inhibition of fibronectin binding to alphaVbeta6 isolated form human HT-29 cells incubated for 1 hr by […] competitive solid-phase binding assay; type: tissue-based
Integrin alpha-5/beta-1 [3] = target: T3, Integrin alpha-5/beta-1 (Homo sapiens, UniProt P05556+P08648); experiment: Antagonist activity at alpha5beta1 in human K562 cells assessed as reduction in cell adhesion to fibronectin pre-incubated for 30 mins before fibronectin and further incubated for 1 hr by nitrophenyl-N-acetyl-beta-D-glucosaminide substrate based chromogenic assay
Outline: (§1)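 Compound or methanol vehicle pre-incubated with cells for 30 min at room temperature. Cells then plated on wells coated overnight at 4 °C with fibronectin 10 µg/mL (SK-MEL-24, K562, HT-29) or fibrinogen 10 µg/mL (MCF7, HEL). Seeding was 50,000 cells/well, or 100000 for HEL. Adhesion ran 1 h at room temperature. Wells washed with 1% BSA/PBS. Adherent cells read by hexosaminidase substrate, absorbance 405 nm. Quadruplicate, at least three repeats.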

Integrin alpha-V/beta-5 [4] = target: T4, Integrin alpha-V/beta-5 (Homo sapiens, UniProt P06756+P18084); experiment: Agonist activity at alphaVbeta5 in human MCF7 cells assessed as increase in cell adhesion to fibrinogen pre-incubated for 30 mins before fibrinogen and further incubated for 1 hr by nitrophenyl-N-acetyl-beta-D-glucosaminide substrate based chromogenic assay; outline: as §1
Integrin alpha-V/beta-3 [5] = target: T5, Integrin alpha-V/beta-3 (Homo sapiens, UniProt P05106+P06756); experiment: Antagonist activity at alphaVbeta3 in human SK-MEL-24 cells assessed as reduction in cell adhesion to fibronectin pre-incubated for 30 mins before fibronectin and further incubated for 1 hr by nitrophenyl-N-acetyl-beta-D-glucosaminide substrate based chromogenic assay
Outline: (§2)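 Compound or methanol vehicle pre-incubated with cells for 30 min at room temperature. Cells then plated on wells coated overnight at 4 °C with fibronectin 10 µg/mL (SK-MEL-24, K562, HT-29) or fibrinogen 10 µg/mL (MCF7, HEL). Seeding was 50,000 cells/well, or 100000 for HEL. Adhesion ran 1 h at room temperature. Wells washed with 1% BSA/PBS. Quadruplicate, at least three repeats.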

Integrin alpha-5/beta-1 [6] = target: T3, Integrin alpha-5/beta-1; experiment: Inhibition of fibronectin binding to alpha5beta1 isolated from human K562 cells incubated for 1 hr by […] competitive solid-phase binding assay; type: tissue-based
Outline: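 Plates coated overnight at 4 °C in carbonate buffer pH 9.6 with fibronectin 0.5 µg/mL (αvβ3, αvβ6, α5β1), fibrinogen 10 µg/mL (αIIbβ3, αvβ5) or ICAM-1 (αLβ2). Blocked 1 h in buffer containing Ca/Mg/Mn 1 mM each and 1% BSA. Purified integrin (3–10 µg/mL) incubated with compound (10⁻⁴–10⁻¹⁰ M) 1 h at room temperature. Bound integrin detected with primary antibody then AlexaFluor488 secondary, Ex485/Em535. Duplicate, at least three repeats.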

[7] = target: T1, Integrin alpha-IIb/beta-3; experiment: Agonist activity at alpha2bbeta3 in human HEL cells assessed as increase in cell adhesion to fibrinogen pre-incubated for 30 mins before fibrinogen and further incubated for 1 hr by nitrophenyl-N-acetyl-beta-D-glucosaminide substrate based chromogenic assay; outline: as §2
HEL = experiment: Toxicity in human HEL cells assessed as induction of cell necrosis and/or apoptosis incubated for 3 hrs by annexin V-PE and 7-AAD staining based by flow cytometry
Outline: (§3)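 After 3 h incubation, cells resuspended in complete medium and stained with annexin V-PE/7-AAD reagent for 20 min at room temperature in the dark. Flow cytometry sorted cells into viable, early apoptotic and late apoptotic/necrotic populations.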

[8] = target: T1, Integrin alpha-IIb/beta-3; experiment: Antagonist activity at alpha2bbeta3 in human HEL cells assessed as reduction in cell adhesion to fibrinogen pre-incubated for 30 mins before fibrinogen and further incubated for 1 hr by nitrophenyl-N-acetyl-beta-D-glucosaminide substrate based chromogenic assay; outline: as §2
Integrin alpha-V/beta-3 [9] = target: T5, Integrin alpha-V/beta-3; experiment: Agonist activity at alphaVbeta3 in human SK-MEL-24 cells assessed as increase in cell adhesion to fibronectin pre-incubated for 30 mins before fibronectin and further incubated for 1 hr by nitrophenyl-N-acetyl-beta-D-glucosaminide substrate based chromogenic assay; outline: as §1
Integrin alpha-V/beta-6 [10] = target: T2, Integrin alpha-V/beta-6; experiment: Agonist activity at alphaVbeta6 in human HT-29 cells assessed as increase in cell adhesion to fibronectin pre-incubated for 30 mins before fibronectin and further incubated for 1 hr by nitrophenyl-N-acetyl-beta-D-glucosaminide substrate based chromogenic assay; outline: as §1
SK-MEL-24 = experiment: Toxicity in human SK-MEL-24 cells assessed as induction of cell necrosis and/or apoptosis incubated for 3 hrs by annexin V-PE and 7-AAD staining based by flow cytometry; details: sk-mel-24, 3 h; outline: as §3
Integrin alpha-V/beta-6 [11] = target: T2, Integrin alpha-V/beta-6; experiment: Antagonist activity at alphaVbeta6 in human HT-29 cells assessed as reduction in cell adhesion to fibronectin pre-incubated for 30 mins before fibronectin and further incubated for 1 hr by nitrophenyl-N-acetyl-beta-D-glucosaminide substrate based chromogenic assay; outline: as §2
MCF7 = experiment: Toxicity in human MCF7 cells assessed as induction of cell necrosis and/or apoptosis incubated for 3 hrs by annexin V-PE and 7-AAD staining based by flow cytometry; details: mcf7, 3 h; outline: as §3
[12] = target: T6, Integrin alpha-L/beta-2 (LFA-1) (Homo sapiens, UniProt P05107+P20701); experiment: Antagonist activity at alphaLbeta2 in human Jurkat E6.1 cells assessed as reduction in cell adhesion to ICAM1 pre-incubated for 30 mins before ICAM1 and further incubated for 30 mins by […]; type: cell-based
Outline: (§4)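 Jurkat E6.1 cells labelled with CellTracker green CMFDA (12.5 µM, 30 min, 37 °C), washed, then pre-incubated 30 min at 37 °C with compound or methanol. Plated at 500,000/well on VCAM-1 (α4β1) or ICAM-1 (αLβ2) coated wells (5 µg/mL) for 30 min at 37 °C. Cells lysed in 0.5% Triton X-100; fluorescence read Ex485/Em535. Quadruplicate, at least three repeats.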

Integrin alpha-4/beta-1 [13] = target: T7, Integrin alpha-4/beta-1 (Homo sapiens, UniProt P05556+P13612); experiment: Antagonist activity at alpha4beta1 in human Jurkat E6.1 cells assessed as reduction in exposure of HUTS-21 epitope measured by mAb binding; type: cell-based; details: filed as antagonist
Outline: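 Jurkat E6.1 cells at 10⁶/mL in 1% BSA/HBSS incubated 30 min at 37 °C with compound. PE-labelled HUTS-21 mAb then added for 45 min at room temperature. Cells washed, 10,000 analysed by flow cytometry. MFI corrected to isotype control set to 0. Four independent experiments in duplicate.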

Integrin alpha-V/beta-5 [14] = target: T4, Integrin alpha-V/beta-5; experiment: Antagonist activity at alphaVbeta5 in human MCF7 cells assessed as reduction in cell adhesion to fibrinogen pre-incubated for 30 mins before fibrinogen and further incubated for 1 hr by nitrophenyl-N-acetyl-beta-D-glucosaminide substrate based chromogenic assay; outline: as §2
[15] = target: T6, Integrin alpha-L/beta-2 (LFA-1); experiment: Agonist activity at alphaLbeta2 in human Jurkat E6.1 cells assessed as increase in cell adhesion to ICAM1 pre-incubated for 30 mins before ICAM1 and further incubated for 30 mins by […]; type: cell-based; outline: as §4
Integrin alpha-4/beta-1 [16] = target: T7, Integrin alpha-4/beta-1; experiment: Antagonist activity at alpha4beta1 in human Jurkat E6.1 cells assessed as reduction in cell adhesion to VCAM1 pre-incubated for 30 mins before VCAM1 and further incubated for 30 mins by […]; type: cell-based
Integrin alpha-V/beta-5 [17] = target: T4, Integrin alpha-V/beta-5; experiment: Inhibition of fibrinogen binding to alphaVbeta5 isolated form human mCf7 cells incubated for 1 hr by […] competitive solid-phase binding assay
K562 = experiment: Toxicity in human K562 cells assessed as induction of cell necrosis and/or apoptosis incubated for 3 hrs by annexin V-PE and 7-AAD staining based by flow cytometry; details: k562, 3 h; outline: as §3
Integrin alpha-4/beta-1 [18] = target: T7, Integrin alpha-4/beta-1; experiment: Inhibition of fibronectin binding to […] isolated from human Jurkat E6.1 cells incubated for 1 hr by scintillation-proximity assay based competitive solid-phase binding assay; type: tissue-based
Integrin alpha-4/beta-1 [19] = target: T7, Integrin alpha-4/beta-1; experiment: Antagonist activity at alpha4beta1 in human Jurkat E6.1 cells assessed as reduction in VCAM-1 induced ERK1/2 phosphorylation at 1 to 100 nM by Western blot analysis; type: cell-based; details: filed as antagonist, dose 1-100 nM
HT-29 = experiment: Toxicity in human HT-29 cells assessed as induction of cell necrosis and/or apoptosis incubated for 3 hrs by annexin V-PE and 7-AAD staining based by flow cytometry; details: ht-29, 3 h; outline: as §3
Integrin alpha-V/beta-3 [20] = target: T5, Integrin alpha-V/beta-3; experiment: Inhibition of fibronectin binding to human recombinant alphaVbeta3 expressed in HEK293 cells incubated for 1 hr by […] competitive solid-phase binding assay; type: cell-based

Compound: Nc1ccc(CNC(=O)N2C(=O)C[C@H]2C(=O)O)cc1.O=C(O)C(F)(F)F
- IC50 [1]: > 1000 nM
- IC50 (Integrin alpha-V/beta-6 [2]): > 1000 nM
- IC50 (Integrin alpha-5/beta-1 [3]): 525 nM
- EC50 (Integrin alpha-V/beta-5 [4]): > 5000 nM
- IC50 (Integrin alpha-V/beta-3 [5]): > 5000 nM
- IC50 (Integrin alpha-5/beta-1 [6]): 331 nM
- EC50 [7]: > 5000 nM
- Activity (HEL): Non-Toxic
- IC50 [8]: > 5000 nM
- EC50 (Integrin alpha-V/beta-3 [9]): > 5000 nM
- EC50 (Integrin alpha-V/beta-6 [10]): > 5000 nM
- Activity (SK-MEL-24): Non-Toxic
- IC50 (Integrin alpha-V/beta-6 [11]): > 5000 nM
- Activity (MCF7): Non-Toxic
- IC50 [12]: > 5000 nM
- Activity (Integrin alpha-4/beta-1 [13]): Dose-dependent effect
- IC50 (Integrin alpha-V/beta-5 [14]): > 5000 nM
- EC50 [15]: > 5000 nM
- IC50 (Integrin alpha-4/beta-1 [16]): 8.8 nM
- IC50 (Integrin alpha-V/beta-5 [17]): > 1000 nM
- Activity (K562): Non-Toxic
- IC50 (Integrin alpha-4/beta-1 [18]): 7.6 nM
- Activity (Integrin alpha-4/beta-1 [19]): Dose-dependent effect
- Activity (HT-29): Non-Toxic
- IC50 (Integrin alpha-V/beta-3 [20]): > 1000 nM

Reference: ChEMBL document CHEMBL4680084, “New β-Lactam Derivatives Modulate Cell Adhesion and Signaling Mediated by RGD-Binding and Leukocyte Integrins” (J Med Chem, 2016)
